What was measured:
[1] = target: Cytochrome P450 2B1 (Rattus norvegicus) (UniProt P00176); assay: Inhibition of CYP2B1 (rat)-mediated depentylation of resorufin pentyl ether after 5 mins by spectrofluorimetric analysis
[2] = target: T1, CYP2A6 (Homo sapiens, UniProt P11509); assay: Inhibition of CYP2A6 (unknown origin)-mediated coumarin 7-hydroxylation after 5 mins by spectrofluorimetric analysis; conditions: probe coumarin (7-hydroxylation)
T1 sequence (P11509 whole entry): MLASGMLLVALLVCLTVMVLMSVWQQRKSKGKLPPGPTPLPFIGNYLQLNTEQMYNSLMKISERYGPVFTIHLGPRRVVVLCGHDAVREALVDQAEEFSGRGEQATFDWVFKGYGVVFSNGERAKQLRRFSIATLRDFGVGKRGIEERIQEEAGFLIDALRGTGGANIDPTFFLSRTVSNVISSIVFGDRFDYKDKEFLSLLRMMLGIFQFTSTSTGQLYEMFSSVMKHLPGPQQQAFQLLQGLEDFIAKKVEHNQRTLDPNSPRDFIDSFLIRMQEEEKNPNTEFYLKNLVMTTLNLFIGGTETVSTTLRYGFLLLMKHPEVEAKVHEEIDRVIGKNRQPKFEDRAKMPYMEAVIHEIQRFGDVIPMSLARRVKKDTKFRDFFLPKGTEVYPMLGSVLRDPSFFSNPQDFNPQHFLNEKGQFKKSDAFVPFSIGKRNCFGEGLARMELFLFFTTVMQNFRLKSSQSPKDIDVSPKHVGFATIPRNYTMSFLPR
Summary of the method: (§1)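 Microsomal P450 (final 5 nM) in 0.1 M potassium phosphate pH 7.6 with MgCl2; resorufin ether or coumarin substrate final 5 μM from DMSO stock; inhibitor added in DMSO, DMSO alone for controls. Reaction started with NADPH regenerating system (NADP+, glucose 6-phosphate, G6P dehydrogenase) at 37 °C; product formation followed fluorimetrically as progress curves.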

[3] = target: T2, Cytochrome P450 1A1 (Homo sapiens, UniProt P04798); assay: Inhibition of CYP1A1 (unknown origin)-mediated deethylation of resorufin ethyl ether after 5 mins by spectrofluorimetric analysis
T2 sequence (P04798 whole entry): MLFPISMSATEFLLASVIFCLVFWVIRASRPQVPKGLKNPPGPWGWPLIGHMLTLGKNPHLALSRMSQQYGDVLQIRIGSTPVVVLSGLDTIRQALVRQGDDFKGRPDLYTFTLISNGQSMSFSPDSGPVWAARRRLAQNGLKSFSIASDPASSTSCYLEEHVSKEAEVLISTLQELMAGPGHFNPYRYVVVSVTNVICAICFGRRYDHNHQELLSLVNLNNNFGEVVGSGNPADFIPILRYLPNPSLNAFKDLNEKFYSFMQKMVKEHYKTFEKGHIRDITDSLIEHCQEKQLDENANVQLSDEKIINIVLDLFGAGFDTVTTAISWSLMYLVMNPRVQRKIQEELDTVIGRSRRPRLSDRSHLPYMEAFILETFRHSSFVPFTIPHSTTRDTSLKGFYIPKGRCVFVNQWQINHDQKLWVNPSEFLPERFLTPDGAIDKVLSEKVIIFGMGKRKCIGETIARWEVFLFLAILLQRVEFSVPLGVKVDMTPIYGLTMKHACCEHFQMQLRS
Summary of the method: as §1

Sequence of Cytochrome P450 2B1 (Rattus norvegicus) (P00176 whole entry, looked up): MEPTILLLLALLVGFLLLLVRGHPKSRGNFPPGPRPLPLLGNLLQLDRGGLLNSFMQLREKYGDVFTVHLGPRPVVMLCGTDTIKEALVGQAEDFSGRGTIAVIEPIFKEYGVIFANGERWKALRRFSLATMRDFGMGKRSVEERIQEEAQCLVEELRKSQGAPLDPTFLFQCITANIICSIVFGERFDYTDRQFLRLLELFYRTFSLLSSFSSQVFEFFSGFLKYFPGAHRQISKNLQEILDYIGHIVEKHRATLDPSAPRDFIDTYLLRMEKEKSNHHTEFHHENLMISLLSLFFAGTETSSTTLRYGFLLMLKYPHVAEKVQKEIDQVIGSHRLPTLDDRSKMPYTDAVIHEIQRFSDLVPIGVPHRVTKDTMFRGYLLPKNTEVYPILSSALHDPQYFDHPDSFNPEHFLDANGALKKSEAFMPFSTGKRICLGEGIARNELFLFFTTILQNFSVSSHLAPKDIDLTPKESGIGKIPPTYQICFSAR

Structure (SMILES)	IC50 [1] [µM]	IC50 at 5 min [2] [µM]	IC50 [3] [µM]
C#CCOc1ccc(-c2cc(O)c3c(=O)cccc-3o2)cc1	> 25	> 25	
O=c1cccc2oc(-c3ccc4c(c3)OCC=C4)cc(O)c1-2	> 25	> 25	
O=c1cccc2oc(-c3cccc4c3C=CCO4)cc(O)c1-2	> 25	> 25	
O=c1cc(-c2ccccc2)oc2cccc(O)c12 [5-Hydroxy-2-phenyl-chromen-4-one]			4.03

Continued, values first:

IC50 [1] [µM]	IC50 at 5 min [2] [µM]	IC50 [3] [µM]	Structure (SMILES)
> 25	> 25		O=c1cccc2oc(-c3ccc4c(c3)C=CCO4)cc(O)c1-2
4.08	> 25		C#CCOc1cccc(-c2cc(O)c3c(=O)cccc-3o2)c1
